Where a SMILES comes first, the peptide text is derived from it. Bridges are numbered along the chain shown (N, C = ends). [ ]: non-standard residue; d: D form. 2Nal = N[C@@H](Cc1ccc2ccccc2c1)C(=O)O; Lys(iPr) = CC(C)NCCCC[C@H](N)C(=O)O Where only a bound is given, the exact number is not on record here.

Series [1] is classed as in vivo, human. The method, boiled down: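 The analysis used 767 plasma samples from 147 patients given once-daily s.c. doses. Concentrations were measured by validated LC-MS/MS (LLOQ 0.2, ULOQ 100 ng/mL). The data were fitted with a two-compartment nonlinear mixed-effects model with first-order absorption and dose-dependent clearance. Exponential interindividual variability was used, with allometric body-weight scaling to an 80.1-kg subject. The model was built on rich dose-escalation data, then refined with sparse data. Absorption rate was later fixed at 10 h-1.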

The next series has as its system blood CD34+ cell counts. Type of series: in vivo, human. The settings on record: patients. The method, boiled down: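 Pooled data from three open-label trials of once-daily s.c. peptide antagonist. In the dose-escalation trial, patients received 1–30 mg/day, or 2.5 or 20 mg/day, for 28-day cycles with rich sampling. The other two trials gave 20 mg/day with standard-of-care chemotherapy or sunitinib and used sparse sampling. CD34+ counts were measured by flow cytometry. The model was a precursor model with reversible precursor–central transfer and concentration-driven stimulation of mobilisation (Smax, SC50).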

A short description of a further series: Antidrug antibody. The arrangement: species or system human. The settings on record: all patients included in the analysis datasets. The method, boiled down:
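Serum was sampled repeatedly before and after starting once-daily s.c. dosing. Qualitative direct ELISA: the test compound was immobilised on the plate to capture antibodies, which were detected with HRP-conjugated goat anti-human IgG, IgM and IgA and a tetramethylbenzidine substrate. Pooled normal human serum served as negative control. Serum from hyperimmunised cynomolgus monkeys, at various dilutions, served as positive control.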

The test system of a further series is CXCR4. The settings on record: cited from earlier work.
Series [2] relates to CXCL12/CXCR4-mediated chemotaxis. The settings on record: in vitro; cited from earlier work.
The subject of series [3] is leukocytes and hematopoietic progenitors. The following applies: rodent and primate models; cited from earlier work.
The next series concerns MDA‐MB‐231 breast cancer. The settings on record: MDA‐MB‐231 breast cancer metastatic xenograft model; cited from earlier work.
The subject of another series is cytochromes. The settings on record: preclinical evaluations, no reference given; cited from earlier work.
The conditions of series [4]: rats, excretion studies, no reference given; cited from earlier work.
Where [5] appears, read: population PK typical value, s.c.

Regarding `CC(C)NCCCC[C@H](NC(=O)[C@H]1CCC(=O)N[C@@H](Cc2ccccc2)C(=O)N[C@@H](Cc2ccc(O)cc2)C(=O)N[C@@H](CCCCNC(C)C)C(=O)N[C@H](CCCNC(=N)N)C(=O)N[C@@H](Cc2ccc3ccccc3c2)C(=O)NCC(=O)N1)C(N)=O` [LY2510924] (FY[Lys(iPr)][dR][2Nal]G[dE][Lys(iPr)]-NH2; lactam N-7), the “TVKA, estimates of typical first‐order absorption rate when estimated” value in [1] (high and poorly estimated, before fixing, s.c.) is > 40 h⁻¹. Further, the “TVV2/F, typical apparent central volume of distribution” value in [1] (population PK typical value, 80.1-kg subject, s.c.) came out at 35.0 L. Also, the “TVCLmin/F, typical minimum apparent elimination clearance” value in series [1] (population PK typical value, 80.1-kg subject, s.c. once daily, 147 patients) came out at 4.75 L/h. In addition, in [1] (setting [5]), the “TVQ/F, typical apparent distribution clearance” value stood at 3.74 L/h and the “TVV3/F, typical apparent peripheral volume of distribution” value turned out to be 21.9 L. Also, the “bV, typical allometric exponent specific to central volume” value in series [1] (population PK, body weight scaling relative to 80.1 kg) is 0.948. The “SC50, LY2510924 concentration at which half of the maximum stimulatory effect is achieved” value with blood CD34+ cell counts (PK/PD model typical value, plasma concentration) worked out at 6.87 ng/mL. Besides, the “Smax, maximum stimulatory effect of LY2510924 on CD34+ cell mobilization” value in the series with blood CD34+ cell counts (PK/PD model typical value, s.c. once daily) was determined as 13.1. Moreover, in the series on blood CD34+ cell counts (read-out: SC50, LY2510924 concentration at which half of the maximum stimulatory effect is achieved, conversion of 6.87 ng/mL, plasma concentration), the EC50 is 5.78 nM. Further, in the series “Antidrug antibody”, the “patients who developed ADA” value was “None”. For the same compound, in the series with CXCR4, the CXCR4 agonist properties entry was “does not exhibit any CXCR4 agonist properties”. Besides, the “value observed in chemotaxis inhibition assays” value in series [2] is 0.26 nM. Moreover, in series [3], the “mobilization of leukocytes and hematopoietic progenitors to the blood stream” value was “dose‐ and time‐dependent mobilization”. For the same compound, the “effect on tumor metastasis” value in the series on MDA‐MB‐231 breast cancer is reported as “inhibit tumor metastasis”. In the series on cytochromes, the “substrate, inhibitor or inducer of cytochromes” value was “not a substrate, an inhibitor, or an inducer of cytochromes”. Moreover, the “dose recovered as parent drug in urine” value in series [4] is reported as < 40%.

These data come from publication PMC5613202 (CPT: Pharmacometrics & Systems Pharmacology, 2017).
